# Experimental data: PubChem BioAssay AID504348 (Broad Institute, 2011)
# Results filed as inconclusive are left out. Calls of active or inactive are those of the source.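 Rule for the calls: active = dose curve reaching 10% of the positive control caspase signal at or below the top valid dose; inconclusive = no clear call, values can overlap the other calls; inactive = reverse-direction response, or no crossing within range.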
# Assay: apoptosis induction in Mcl1-reliant human cancer line – cell-based, HMC 1-8, luminescence, dry powder, set 3, counter-screen for A1 inhibitor project, dose response (AID 504348)
# Details: HMC 1-8 cells, caspase-Glo luminescence, 4 h; series mostly up to 35 µM
# Outline: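 Medium: RPMI-1640 growth medium with 10% FBS / Material: HMC 1-8 human cancer line, low A1 / Quantity: 2500 cells per well / Timing: 4 h compound exposure, 37 °C, plus 1 h room-temperature detection / Technique: luminescence with CaspaseGlo reagent diluted 1:1 in 50 mM HEPES / Dosing: pinned compound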
row,SMILES,outcome
1,O=c1[nH]c2ccccc2c(Cl)c1[N+](=O)[O-],inactive
2,COc1nc2ccccc2c(Sc2ccc(C)cc2)c1[N+](=O)[O-],inactive
3,C/C(=N\Nc1nc(N2CCCCC2)nc(N2CCCCC2)n1)c1ccc(F)cc1,inactive
4,COc1ccc(CCNc2nc(N3CCCC3)nc(N3CCCC3)n2)cc1OC,inactive
5,COCCn1c(=O)c([N+](=O)[O-])c(Sc2ccc(C)cc2)c2ccccc21,inactive
6,COc1ccc(N2CCN(c3nc(NCCc4ccc(OC)c(OC)c4)nc(N4CCOCC4)n3)CC2)cc1,inactive
7,O=C(COc1ccc(Cl)cc1Cl)NNc1nc(N2CCOCC2)nc(N2CCOCC2)n1,inactive
8,COc1ccc(CCNc2nc(N3CCOCC3)nc(N3CCOCC3)n2)cc1OC,inactive
9,Cn1c(=O)c(Sc2ccccn2)c(Sc2ccccn2)c2ccccc21,inactive
10,CCn1c(=O)c([N+](=O)[O-])c(Sc2ccc(C)cc2)c2ccccc21,inactive
11,Cc1ccc(Sc2c([N+](=O)[O-])c(=O)n(Cc3ccccc3)c3ccccc23)cc1,inactive
